Screens deposited in PubChem BioAssay by The Scripps Research Institute Molecular Screening Center.
An excerpt weighted towards active compounds, which were near 1.9% of everything screened.
PLC-gamma1 inh – PLC-gamma1 (human) inhibition, primary screen; purified PLC-gamma1, fluorogenic substrate, fluorescence; inhibition, % at 12.2 µM; 370,000 tested, 0.84% active; AID 720700
PLCb3 inh – blocks human PLC-beta3 enzyme activity. Purified PLC-beta3, fluorogenic substrate, fluorescence. inhibition, % at 12.2 µM. 370,000 tested, 0.18% active. AID 720704; in the data active = inhibition above about 11%;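 note: 0% = median of compound wells on plate and 100% = full blocker control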
ARFGAP1 inhibitor – inhibits rat ARF GTPase activating protein 1. Q62848. Arfgap1-stimulated ARF1 GTP hydrolysis, GDP FP detection. inhibition, % at 16.5 µM. 360,000 tested, 0.26% active. AID 651572;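 active = inhibition above a per-plate limit, mean inhibition of low control wells plus 3 SD, cut at about 25% in these data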;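 note: 0% = DMSO wells with enzyme and 100% = wells lacking Arfgap1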
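Material: rat Arfgap1 GAP domain (His6, aa 1-136), purified enzyme. Also added: human ARF1(Δ1-17)-GTP substrate. Compound dosing: 16.5 µM single point, 1.26% DMSO. Timing: enzyme reaction 120 min at 25 °C after 20 min preincubation. Signal: GDP detection by fluorescence polarization. Read-out basis: percent inhibition of GAP-stimulated GDP formation, scaled between DMSO and no-Arfgap1 medians.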
ASAP1 inh – inhibitors of human ASAP1 ArfGAP activity. AID 624377. ASAP1-stimulated ARF1 GTP hydrolysis, GDP FP detection. inhibition, % at 16.5 µM. 360,000 tested, 0.19% active; in the data active = inhibition above about 25%;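 note: 0% = vehicle with enzyme and substrate and 100% = no enzyme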
Target sequence (Q9ULH1 325-724 limits assumed): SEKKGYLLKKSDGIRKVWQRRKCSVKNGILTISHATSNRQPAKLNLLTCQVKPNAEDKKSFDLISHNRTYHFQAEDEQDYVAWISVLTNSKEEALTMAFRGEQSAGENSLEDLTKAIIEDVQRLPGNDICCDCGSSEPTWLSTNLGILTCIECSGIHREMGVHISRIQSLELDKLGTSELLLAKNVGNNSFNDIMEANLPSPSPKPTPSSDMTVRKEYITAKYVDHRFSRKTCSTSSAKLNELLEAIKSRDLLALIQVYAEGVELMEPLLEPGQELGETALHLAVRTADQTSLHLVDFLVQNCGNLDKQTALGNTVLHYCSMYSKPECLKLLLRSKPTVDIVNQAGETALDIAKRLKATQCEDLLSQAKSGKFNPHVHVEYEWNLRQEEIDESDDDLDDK
sPLA2-III inh – Inhibits HGIII-sPLA2 liposome hydrolysis, primary screen; Q9NZ20; 370,000 tested, 0.56% active; QFRET BODIPY PC-A2 liposome hydrolysis, fluorescence; inhibition, % at 12.2 µM;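 active = inhibition above mean plus 3 SD of compounds lying within the high and low control bounds, cut at about 19% in these data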;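 note: 0% = median of test compound wells and 100% = no enzyme DMSO wells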
PLCgamma1 ctr – counter-screen for PLC-beta3 inhibitors: inhibitors of human PLC-gamma1; 3,300 tested, 3.1% active; purified PLC-gamma1, fluorogenic substrate, fluorescence; AID 743258; inhibition, % at 12.3 µM; shares compounds with PLC-gamma1 inh
PLCb3 confirm – confirmation of human PLC-beta3 inhibitors | shares compounds with PLC-gamma1 inh | purified PLC-beta3, fluorogenic substrate fluorescence | inhibition, % at 12.3 µM | 3,300 tested, 1% active | AID 743261; in the data active = inhibition above about 11%
Active calls of the source: *; i = inactive; / = not tested or not shown. Cut-off read from the data, not from the text of the source, unless noted: active = inhibition above about 9.5%; inactive = the rest.

SMILES	PLC-gamma1 inh	PLCb3 inh	ARFGAP1 inhibitor	ASAP1 inh	sPLA2-III inh	PLCgamma1 ctr	PLCb3 confirm
COc1cc(S(=O)(=O)Nc2ccc(C)cc2)ccc1NC(=O)c1ccncc1	12.2*	7.1	-5.5	8.3	-3.4	-3.9	1.1
COC(=O)C1=C(C)N(Cc2cccc(C(F)(F)F)c2)C(=NCc2ccccc2C(F)(F)F)NC1c1ccc(Cl)cc1 (stereo not given)	1.3	13.7*	4.2	-2.5	-0.1	-3.0	-4.1
CCOC(=O)c1oc2cc(O)cc(C)c2c(=O)c1-c1cscn1	3.7	12.1*	4.9	6.1	4.8	-6.4	-5.4
COC(=O)C1=CC(=O)C=C(OC)[C@@]12Oc1cc(C)cc(OC)c1C2=O	-6.1	-6.0	/	/	7.5	/	/
COc1cccc(-c2nn3c(-c4ccccn4)nnc3s2)c1	4.5	1.9	-2.8	5.3	-0.1	/	/
COc1ccc(S[C@]2(C(=O)N3CCN(c4ncccn4)CC3)CC(=O)N(C(=O)c3ccccc3)[C@@H]2c2ccc(OC)cc2)cc1	1.1	1.6	/	/	0.6	/	/
CCN1CCN(CCc2nc3cc([N+](=O)[O-])ccc3n2C)CC1	12.2*	-3.5	-17.4	-2.1	-0.6	-0.6	2.1
CCc1cccc(NC(=O)c2ccc(Cn3nc(C)cc3C)o2)c1	9.8*	4.2	4.3	7.6	-8.5	-5.9	-0.8
O=[N+]([O-])c1nccn1CC(O)CO (stereo not given)	10.3*	8.0	7.7	11.3	14.7	-1.9	1.5
CN=C1S/C(=C/c2cc(C)n(Cc3ccccc3)c2C)C(=O)N1C	-14.0	-18.4	/	/	2.2	/	/
CC1(Cc2ccccc2OC(F)(F)F)C(=O)Nc2ccc(-c3ccsc3)cc21 (stereo not given)	10.9*	-3.0	9.4	4.6	-1.4	-1.2	1.4
CCC(=O)Nc1cccc(NC(=S)NC(=O)c2ccccc2C)c1	9.9*	2.8	13.7	3.3	13.6	1.5	1.5
O=C(CS(=O)(=O)c1ccccc1)CS(=O)(=O)c1ccccc1	-12.0	-18.1	6.4	-10.9	-25.6	/	/
CCCCc1c(-c2ccccc2OC)ncn1Cc1ccc(C)cc1	-4.6	-0.2	-10.5	-1.2	-11.3	/	/
COc1cc(Cl)c(C)cc1NC(=O)CN(C)Cc1cccc(OC)c1OC	10.2*	-8.1	-2.2	3.0	-4.8	-6.5	-4.8
O=C(Oc1ccc(/C=N/NC(=O)c2ccco2)cc1)c1ccccc1	10.2*	3.4	-5.9	18.4	-4.4	2.4	8.2
Cc1cccc(CSc2nnc(-c3cnccn3)n2C)c1	12.1*	2.2	2.9	4.5	9.6	-0.1	0.4
O=C(CN1C(=O)CSc2ccc(C(F)(F)F)cc21)Nc1ccccc1	14.0*	2.4	13.7	-9.1	6.6	1.9	3.1
CCCN1CNC(=S)N(c2ccccc2OCC)C1	4.5	1.9	10.7	1.3	-0.7	/	/
C=CC(=O)NC1CCCCN(C(C)C)C1=O (stereo not given)	-0.3	-0.1	/	/	4.0	/	/
S=c1[nH]nc(-c2ccncc2)n1/N=C/C=C/c1ccco1	1.1	-0.5	-9.5	-4.9	10.6	/	/
O=C(CN1C(=O)C2(OCCCO2)c2ccccc21)NCc1ccc2ccccc2c1	-2.5	2.3	/	/	-15.0	/	/
COCC(=O)Nc1ccc([N+](=O)[O-])cc1OC	2.1	3.2	-4.5	-0.7	2.4	/	/
COc1ccc(C(=O)NC(=S)Nc2ccc(N3CCCC3)cc2)cc1	-0.5	-1.4	10.2	-2.4	-1.1	/	/
Cc1ccc(Cn2cc(CN3[C@@H](Cc4ccccc4)COc4cc(Br)ccc4S3(=O)=O)nn2)cc1	-1.4	-2.9	/	/	4.7	/	/
O=S(=O)(CC1NCc2cc(F)ccc21)NCc1ccccc1 (stereo not given)	-9.7	-5.9	/	/	-0.1	/	/
CC1(C)Cc2ccccc2C(/C(=N/O)C(N)=O)=N1	11.4*	5.2	-7.5	-3.6	-5.6	2.1	1.4
Cc1ccc(S(=O)(=O)c2cccc(S(=O)(=O)N3CCCC3)c2)cc1S(=O)(=O)N1CCCC1	9.9*	13.9*	-6.3	-0.2	-24.6	-0.6	0.5
COc1nc(NCc2ccco2)nc(N2CCC(C)CC2)n1	1.7	2.9	-6.2	5.8	-15.5	/	/
